Assay results reported in ChEMBL document CHEMBL1137729, “Synthesis, evaluation and 3D QSAR analysis of novel estradiol-RGD octapeptide conjugates with oral anti-osteoporosis activity” (Eur J Med Chem, 2009).
Active and inactive are the calls of the source. No cut-off for these calls is given here. Residues, ends and D or L forms follow the SMILES beside them. *: point of attachment. Succinyl(O17-estradiol) = C[C@]12CC[C@@H]3c4ccc(O)cc4CC[C@H]3[C@@H]1CC[C@@H]2OC(=O)CCC(=O)*

Assays:
[1] = Stability in presence of pepsin at 37 degC after 90 mins; assay type: ADME; details: isolated protein, 1.5 h
Mus musculus [2] = test: Antiosteoporosis activity in ovariectomized ICR mouse assessed as mineral content in femur at 110.3 nmol/kg, po treated for 4 weeks measured after 1 day of last treatment; assay type: functional
In short: (§1)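 Female mice, ovariectomized (sham: laparotomy only); from day 5 post-surgery dosed orally once daily with 110.3 nmol/kg in 0.2 ml 0.5% carboxymethylcellulose for 4 weeks (vehicle to OVX/sham). Left femur taken the day after the last dose, cleaned of muscle, length measured, defatted in chloroform–methanol (2:1, 2×3 h), dried 120 °C 6 h and weighed, ashed 800 °C 8 h and weighed. Mineral content = ash/dry weight; femur ash dissolved in 6 N HCl, diluted, calcium by o-methylphenolphthalein complexone. n = 12.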

Mus musculus [3] = test: Antiosteoporosis activity in osteoporotic female mouse at 0.11 umol/kg, po; assay type: functional, organism-based
In short: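 Dose-finding pre-treatment: series of oral doses given to osteoporotic female mice; ex vivo anti-osteoporosis activity assessed to assign a general dose for all later experiments.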

Mus musculus [4] = test: Antiosteoporosis activity in ovariectomized ICR mouse assessed as weight of femur ash at 110.3 nmol/kg, po treated for 4 weeks measured after 1 day of last treatment; assay type: functional; in short: as §1
Mus musculus [5] = test: Toxicity in ovariectomized ICR mouse assessed as effect on tail bleeding time at 110.3 nmol/kg, po treated for 4 weeks measured after 90 mins of last treatment; assay type: organism-based; details: in vivo, 1.5 h
In short: (§2)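 OVX mice received 110.3 nmol/kg orally in 0.5% carboxymethylcellulose daily for 4 weeks. At 30 and 90 min after the last dose, a 2 mm tail cut was made with the mouse in a tube holder; blood was blotted every 30 s until bleeding stopped, and the time was recorded as bleeding time.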

Mus musculus [6] = test: Antiosteoporosis activity in ovariectomized ICR mouse assessed as phosphorous level in serum at 110.3 nmol/kg, po treated for 4 weeks measured after 1 day of last treatment by molybdenum blue method; assay type: functional
In short: (§3)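 Ovariectomized female mice dosed orally with 110.3 nmol/kg in 0.5% carboxymethylcellulose once daily for 4 weeks, starting day 5 after surgery. Blood taken from the orbit the day after the last dose, stood 30 min, centrifuged 3000g for 20 min, serum stored at −20 °C. Calcium read by o-methylphenolphthalein complexone; phosphorus by molybdenum blue.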

Mus musculus [7] = test: Toxicity in ovariectomized ICR mouse assessed as spleen weight at 110.3 nmol/kg, po treated for 4 weeks measured after 1 day of last treatment; assay type: organism-based; details: in vivo, 24 h
In short: (§4)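 OVX mice dosed orally once daily with 110.3 nmol/kg in 0.5% carboxymethylcellulose for 4 weeks. The day after the last dose, mice were anesthetized with pentobarbital (40.0 mg/kg ip) and killed; uteri, lungs, livers and spleens were removed and weighed directly and their morphology noted.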

Mus musculus [8] = test: Toxicity in osteoporotic female mouse at 0.11 umol/kg, po; assay type: organism-based; details: in vivo
Mus musculus [9] = test: Antiosteoporosis activity in ovariectomized ICR mouse assessed as length of femur at 110.3 nmol/kg, po treated for 4 weeks measured after 1 day of last treatment; assay type: functional; in short: as §1
Mus musculus [10] = test: Toxicity in ovariectomized ICR mouse assessed as effect on tail bleeding time at 110.3 nmol/kg, po treated for 4 weeks measured after 30 mins of last treatment; assay type: organism-based; details: in vivo, 0.5 h; in short: as §2
Mus musculus [11] = test: Toxicity in ovariectomized ICR mouse assessed as kidney weight at 110.3 nmol/kg, po treated for 4 weeks measured after 1 day of last treatment; assay type: organism-based; details: in vivo, 24 h
Mus musculus [12] = test: Antiosteoporosis activity in ovariectomized ICR mouse assessed as calcium level in serum at 110.3 nmol/kg, po treated for 4 weeks measured after 1 day of last treatment by o-methyl-phenolphthalein method; assay type: functional; in short: as §3
Mus musculus [13] = test: Toxicity in ovariectomized ICR mouse assessed as effect on uterine weight at 110.3 nmol/kg, po treated for 4 weeks measured after 1 day of last treatment; assay type: organism-based; details: in vivo, 24 h; in short: as §4
Mus musculus [14] = test: Antiosteoporosis activity in ovariectomized ICR mouse assessed as calcium content in femur at 110.3 nmol/kg, po treated for 4 weeks measured after 1 day of last treatment by o-methyl-phenolphthalein; assay type: functional; in short: as §1
Mus musculus [15] = test: Antiosteoporosis activity in ovariectomized ICR mouse assessed as phosphorous content in femur at 110.3 nmol/kg, po treated for 4 weeks measured after 1 day of last treatment by molybdenum blue method; assay type: functional
Mus musculus [16] = test: Antiosteoporosis activity in ovariectomized ICR mouse assessed as weight of dry femur at 110.3 nmol/kg, po treated for 4 weeks measured after 1 day of last treatment; assay type: functional
In short: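 Left femur taken the day after the last dose, cleaned of muscle, length measured, defatted in chloroform–methanol (2:1, 2×3 h), dried 120 °C 6 h and weighed, ashed 800 °C 8 h and weighed. Mineral content = ash/dry weight; femur ash dissolved in 6 N HCl, diluted, calcium by o-methylphenolphthalein complexone. n = 12.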

Mus musculus [17] = test: Toxicity in ovariectomized ICR mouse assessed as liver weight at 110.3 nmol/kg, po treated for 4 weeks measured after 1 day of last treatment; assay type: organism-based; details: in vivo, 24 h; in short: as §4
Mus musculus [18] = test: Toxicity in ovariectomized ICR mouse assessed as lung weight at 110.3 nmol/kg, po treated for 4 weeks measured after 1 day of last treatment; assay type: organism-based; details: in vivo, 24 h; in short: as §4
Mus musculus [19] = organism: Mus musculus; test: Inhibition of ADP-induced platelet aggregation in osteoporotic female mouse by ex vivo platelet aggregation assay; assay type: functional, organism-based
Mus musculus [20] = organism: Mus musculus; test: Inhibition of PAF-induced platelet aggregation in osteoporotic female mouse by ex vivo platelet aggregation assay; assay type: functional, organism-based
[21] = Stability in presence of pepsin at 37 degC after 4 hrs; assay type: ADME; details: isolated protein
Mus musculus [22] = test: Antiosteoporosis activity in osteoporotic female mouse at 4 umol/kg, po; assay type: functional, organism-based

Compound: N=C(N)NCCC[C@H](N)C(=O)NCC(=O)N[C@@H](CC(=O)O)C(=O)N[C@@H](Cc1ccccc1)C(=O)O (H-RGDF-OH)
- Stability [1]: Unstable

Compound: C[C@]12CC[C@@H]3c4ccc(O)cc4CC[C@H]3[C@@H]1CC[C@@H]2OC(=O)CCC(=O)N[C@@H](CCCNC(=N)N)C(=O)NCC(=O)N[C@@H](CC(=O)O)C(=O)N[C@@H](Cc1ccccc1)C(=O)N[C@@H](CCCNC(=N)N)C(=O)NCC(=O)N[C@@H](CC(=O)O)C(=O)N[C@@H](Cc1ccccc1)C(=O)O ({Succinyl(O17-estradiol)}-RGDFRGDF-OH)
- Activity (Mus musculus [2]): 0.625%
- Activity (Mus musculus [3]): Active
- Activity (Mus musculus [4]): 36.87 mg
- Time (Mus musculus [5]): 571 s
- Activity (Mus musculus [6]): 3.01 mM
- Activity (Mus musculus [7]): 0.135 g
- Activity (Mus musculus [8]): Non-toxic
- Activity (Mus musculus [9]): 1.64 cm
- Time (Mus musculus [10]): 584 s
- Activity (Mus musculus [11]): 0.16 g
- Activity (Mus musculus [12]): 3.01 mM
- Activity (Mus musculus [13]): 0.06 g
- Activity (Mus musculus [14]): 64.36%
- Activity (Mus musculus [15]): 21.56%
- Activity (Mus musculus [16]): 56.6 mg
- Activity (Mus musculus [17]): 1.266 g
- Activity (Mus musculus [18]): 0.109 g

Compound: H-RGDFRGDF-OH
- IC50 (Mus musculus [19]): 0.31 µmol/kg
- IC50 (Mus musculus [20]): 0.26 µmol/kg
- Stability [21]: Stable
- Activity (Mus musculus [22]): inactive
